This is an account of results in ChEMBL document CHEMBL4706729, “Discovery of the First Orally Available, Selective K1.1 Inhibitor: In Vitro and In Vivo Activity of an Oxadiazole Series” (ACS Med Chem Lett, 2021).

A short description of data set [1]: Lipophilicity, log D of compound. It is filed as physicochemical. The conditions noted are these: octanol/water.
The nature of data set [2]: Metabolic stability in human liver microsomes assessed as intrinsic clearance. In general terms: Liver microsomes are a subcellular fraction often used to study metabolism.
Data set [3] in a line: Clearance in CD-1 mouse at 0.5 mg/kg, iv. As to conditions: in vivo. The format is ADME, organism-based. An outline of the steps: (§1)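 CD-1 mice given a single 0.5 mg/kg IV dose in 10% DMSO, 10% Solutol, 80% water. Clearance, Vdss and half-life derived from plasma concentration–time data.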
A short description of data set [4]: Volume of distribution at steady state in CD-1 mouse at 0.5 mg/kg, iv. It is filed as ADME, organism-based. The conditions noted are these: in vivo, read-out: Vdss. The gist of the method: as §1
A short description of data set [5]: Half life in CD-1 mouse at 0.5 mg/kg, iv. It is filed as ADME, organism-based. As to conditions: in vivo. The gist of the method: as §1
Data set [6] is described as follows: Oral bioavailability in CD-1 mouse at 30 mg/kg. It is filed as ADME, organism-based. As to conditions: in vivo.
The nature of data set [7]: Free drug concentration in mouse brain harboring Kcnt1 L/L mutant at 30 mg/kg, sc. It is filed as ADME, organism-based. As to conditions: in vivo.
Data set [8] can be described thus: Free drug concentration in wildtype CD-1 mouse brain at 150 mg/kg, sc. The conditions noted are these: in vivo.

One may read the logD as lipophilicity at a set pH, counting ionised and neutral species. Low values mean a more hydrophilic compound, high ones a more lipophilic compound. Take `COC(C)(C)c1cc(-c2noc([C@H](C)NC(=O)c3cc(C(F)(F)F)nn3C)n2)ccn1`: the logD in data set [1] is 3.8. Besides, the CLint in data set [2] was determined as 21 µL/min/mg.

For `Cc1cc(-c2noc([C@H](C)NC(=O)c3cc(C(F)(F)F)nn3C)n2)ccn1`, the logD in data set [1] stood at 3.3. Further, in data set [2], the CLint was under 9.6 µL/min/mg.

The compound `CNc1cc(-c2noc([C@H](C)NC(=O)c3cc(C(F)(F)F)nn3C)n2)ccn1` returned a logD in data set [1] of 3.4. In addition, in data set [2], the CLint turned out to be 28 µL/min/mg.

As a reminder, the clearance is a measure of how efficiently the substance is removed, as volume per time. The term half-life denotes how long it takes for the measured level to halve. Broadly, the bioavailability is the share of a dose that reaches the circulation, judged against a reference dose that is usually intravenous. A lower bioavailability goes with poor availability. Take `C[C@H](NC(=O)c1cc(C(F)(F)F)nn1C)c1nc(-c2ccnc(C(F)(F)F)c2)no1`: the logD in data set [1] stood at 3.6. Also, the clearance in data set [3] was found to be 2 mL/min/kg. Further, the Vd in data set [4] is 1.88 L/kg. In data set [5], the half-life was over 1200 min. The bioavailability in data set [6] worked out at 100%. In data set [7], the “Drug uptake(free)” value amounted to 270 nM. This compound displayed a Drug uptake in data set [8] of 1204 nM. Moreover, the CLint in data set [2] is under 9.6 µL/min/mg.

In turn, `C[C@H](NC(=O)c1cc(C(F)(F)F)nn1C)c1nc(-c2ccnc(N3CCCC3)c2)no1` displayed a logD in data set [1] of 4.2. Moreover, the CLint in data set [2] amounted to 48 µL/min/mg.

Regarding `COCc1cc(-c2noc([C@H](C)NC(=O)c3cc(C(F)(F)F)nn3C)n2)ccn1`, the logD in data set [1] was 3. The CLint in data set [2] was under 9.6 µL/min/mg.

As for `C[C@H](NC(=O)c1cc(C(F)(F)F)nn1C)c1nc(-c2ccnc(C3CC3)c2)no1`, in data set [1], the logD was determined as 4.1. Moreover, in data set [2], the CLint is under 9.6 µL/min/mg.

With `C[C@H](NC(=O)c1cc(C(F)(F)F)nn1C)c1nc(-c2ccnc(C(F)F)c2)no1`, the logD in data set [1] was determined as 3.4. In data set [2], the CLint is under 9.6 µL/min/mg.

Compound `COc1cc(-c2noc([C@H](C)NC(=O)c3cc(C(F)(F)F)nn3C)n2)ccn1` returned a logD in data set [1] of 3.4. The CLint in data set [2] is under 9.6 µL/min/mg.

`COc1cc(-c2noc([C@H](C)NC(=O)c3cc(C(F)(F)F)nn3C)n2)cc(C)n1` displayed a logD in data set [1] of 4.4. Besides, the CLint in data set [2] was determined as 10 µL/min/mg.

Regarding `C[C@H](NC(=O)c1cc(C(F)(F)F)nn1C)c1nc(-c2ccnc(N(C)C)c2)no1`, the logD in data set [1] was 3.9. In data set [2], the CLint was 56 µL/min/mg.
